Compound activity from PubChem BioAssay.
HIV Env fusion = HIV envelope-mediated fusion inhibition; inhibition, % at 12.3 µM; HeLa-JRFL Env/CEM21 cell fusion, luciferase; 360,000 compounds, 1.1% hits;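 active = mean replicate inhibition score of at least 50 and every replicate individually at or above 50; inconclusive = only one of the two criteria met; inactive = mean below 50 and not all replicates reaching 50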
PAX8 reporter = PAX8 transcriptional activity inhibition; RMG-I TPO-luciferase reporter, SteadyGlo, 24 h; inhibition, % at 12.6 µM; 360,000 compounds, 1.2% hits;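 active = mean replicate inhibition at least 60% with every replicate also reaching 60%; inconclusive = only one of the two criteria is met; inactive = mean below 60% and not all replicates reaching 60%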;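 note: luciferase light reporting Pax8 driven TPO promoter activity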
Arrestin-AP2 inh = blocks beta-arrestin peptide binding to AP2 adaptin. FITC-arrestin peptide / GST-AP2 beads, flow cytometry; AP2 beta2 appendage carries R879A mutation. inhibition, % at 10 µM. 340,000 compounds, 0.31% hits;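 active = inhibition above a set limit, near 3 SD of compounds lacking own fluorescence, cut at about 54% in these data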
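Test system: GST-tagged AP2 beta2-adaptin appendage (R879A) on 4 µm glutathione beads; also added: fluorescein-tagged arrestin peptide at 50 nM final; timing: 12 min plus 1 h, RT; signal: flow cytometry, FL1 (488/535 nm); read-out: percent drop in bead-associated FITC signal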
Rtt109 HAT inh = C. albicans Rtt109 histone acetyltransferase inhibition. Q5AAJ8. purified Rtt109/Vps75, ThioGlo CoA-SH fluorescence, 4 h. inhibition, % at 34.9 µM. 330,000 compounds, 0.16% hits;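 active = inhibition of at least 50% in every replicate; inconclusive = best replicate reaches 50% inhibition but some replicates fall short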
Target sequence (Q5AAJ8 whole entry, looked up): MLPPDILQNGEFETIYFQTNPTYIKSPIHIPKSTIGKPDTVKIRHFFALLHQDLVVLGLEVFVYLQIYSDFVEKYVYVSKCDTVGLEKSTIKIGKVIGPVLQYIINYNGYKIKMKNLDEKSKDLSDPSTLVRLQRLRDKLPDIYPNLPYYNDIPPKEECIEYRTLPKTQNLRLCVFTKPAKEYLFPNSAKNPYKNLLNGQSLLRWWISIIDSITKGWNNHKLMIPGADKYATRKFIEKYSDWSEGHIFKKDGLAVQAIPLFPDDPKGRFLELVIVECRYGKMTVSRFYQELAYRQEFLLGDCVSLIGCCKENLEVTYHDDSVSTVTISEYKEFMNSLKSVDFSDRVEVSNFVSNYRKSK
PfHsp90 set2 = reduces growth (ATP signal) of yeast expressing P. falciparum Hsp90; S. cerevisiae expressing PfHsp90, BacTiter-Glo ATP, 48 h; yeast lacking PDR1 and PDR3 efflux regulators; inhibition, % at 9.4 µM; 310,000 compounds, 0.32% hits;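 active = every replicate shows inhibition above about 80%, whatever the replicate mean, limit read from the data; inconclusive = mean inhibition reaches the set limit but some replicate falls short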
N-glyco inh = N-linked glycosylation inhibition; D54 ERlucT glycosylation luciferase reporter, 24 h; percent of 100 nM tunicamycin response; reporter increase, % at 12.5 µM; 360,000 compounds, 0.23% hits; AID 588692;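 active = mean luciferase reporter signal, scaled so untreated is 0 and the glycosylation-blocking control 100, at or above a set limit in every replicate; inconclusive = mean reaches the limit but not every replicate does; inactive = mean below the limit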;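 note: luciferase carries N-glycosylation sites so blocking glycosylation raises the light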
A number is an active result; – = inactive; ? = inconclusive; · = no result given; ! = not confirmed by another sample; [ ] = remark or other dose. The list is not random: actives were taken first. Their share in the collection is about 2.3%.

SMILES	HIV Env fusion	PAX8 reporter	Arrestin-AP2 inh	Rtt109 HAT inh	PfHsp90 set2	N-glyco inh
Cc1ccc(S(=O)(=O)N2C[C@H](O)COC[C@@H]3O[C@@H](CC(=O)NCCN4CCCCC4)CC[C@H]32)cc1	·	–	·	·	·	·
O=C(C(Cc1ccccc1)NS(=O)(=O)c1cccc2cccnc12)N1CCc2ccccc21 (centres undefined)	55	–	–	–	–	–
C[C@H]1CN([C@@H](C)CO)S(=O)(=O)c2ccc(/C=C/c3ccccc3)cc2O[C@H]1CN(C)C(=O)C1CC1	–	·	·	·	·	·
Cc1noc(C)c1S(=O)(=O)Nc1ccc2c(c1)C(=O)N([C@H](C)CO)C[C@@H](C)[C@@H](CN(C)C(=O)Nc1ccc(F)cc1)OCCCC[C@@H](C)O2	–	–	·	·	·	·
C#CC1(O)CCC2C3CCC4=C(CCC(=O)C4)C3CCC21C (centres undefined)	62	–	–	–	·	–
Cc1ccc(-c2ccc3c(c2)O[C@@H](CN(C)C(=O)C2CCCCC2)[C@@H](C)CN([C@@H](C)CO)S3(=O)=O)cc1	–	·	·	·	·	·
CC(C)CC(NC(=O)c1ccc(Cl)cc1)C(=O)OCC(=O)c1ccc2c(c1)NC(=O)CO2 (centres undefined)	·	·	–	–	–	60
Cc1ccc(C(=O)NC(NCc2ccccc2)C(Cl)(Cl)Cl)cc1 (centres undefined)	·	145	–	–	–	–
CCCNC(=O)N(C)C[C@@H]1Oc2ncc(C#C[C@@H](C)O)cc2C(=O)N([C@@H](C)CO)C[C@H]1C	–	·	·	·	·	·
COc1ccccc1C(=O)Nc1ccc(OCC(=O)N2CC(C)CC(C)C2)cc1 (centres undefined)	·	–	–	53	–	–
C[C@H](CO)N1C[C@H](C)[C@H](CN(C)S(=O)(=O)c2cccs2)OCCCC[C@H](C)Oc2ccc(NS(=O)(=O)c3cn(C)cn3)cc2C1=O	–	–	·	·	·	·
Cc1nc2c(-c3ccccc3)c(C)nn2c(C)c1CCC(=O)O	–	–	–	–	–	–
COc1ccc(Cl)cc1CC1(C)C(=O)Nc2ccc(-c3ccccc3OC)cc21 (centres undefined)	92	–	·	·	·	–
CC(C)N(C[C@H]1[C@H](c2ccccc2)[C@@H](CO)N1S(C)(=O)=O)C(=O)CN(C)C	·	–	·	·	·	·
CCN1C(=O)[C@H]2[C@@H](c3ccc(C)cc3)N3C(=O)N(c4cccc(Cl)c4)C(=O)[C@@]3(CC)[C@H]2C1=O	96	–	–	–	–	–
CCN(CC(=O)Nc1ccc(NC(C)=O)cc1)C(=O)C1(c2ccc(Cl)cc2)CCC1	–	79	·	·	·	–
C[C@@H]1CN([C@H](C)CO)C(=O)c2cc(NC(=O)NC3CCCCC3)ccc2O[C@@H](C)CCCCO[C@@H]1CN(C)C(=O)Cc1ccccc1	–	–	·	·	·	·
Nc1nc(CCl)nc(N(c2ccccc2)c2ccccc2)n1	–	99	–	·	·	–
O=C(CCCC(=O)N(c1ccc2c(c1)OCCO2)C(C(=O)NC1CCCCC1)c1ccc(F)cc1)Nc1ccccn1 (centres undefined)	69	·	–	·	·	–
CC=Cc1ccc2n(c1=O)C[C@@H]1[C@@H](CO)[C@H](C(=O)N[C@H](C)c3ccccc3)[C@H]2N1Cc1cccnc1 (mixture of isomers)	·	–	·	·	·	·
COc1ccc(S(=O)(=O)N(C)C[C@@H]2OCCCC[C@H](C)Oc3ccc(NC(=O)Nc4ccc(C(F)(F)F)cc4)cc3C(=O)N([C@H](C)CO)C[C@H]2C)cc1	–	79!	·	·	·	–
O=C(C[C@@H]1C[C@@H]2c3cc(NS(=O)(=O)c4ccc(F)cc4)ccc3O[C@@H]2[C@H](CO)O1)NCc1ccc(Cl)cc1	–	–	·	·	·	·
CCOC(=O)c1c(CSC(=N)N)n(C)c2cc(Br)c(OC(C)=O)cc12	–	–	–	85	–	–
Cc1ccc(S(=O)(=O)c2ccc(C)cc2)cc1	·	·	–	–	–	–
Cc1ccccc1S(=O)(=O)N1C[C@H](O)COC[C@@H]2O[C@@H](CC(=O)NCc3ccccc3Cl)CC[C@H]21	–	–	·	·	·	·
SMILES	HIV Env fusion	PAX8 reporter	Arrestin-AP2 inh	Rtt109 HAT inh	PfHsp90 set2	N-glyco inh
Cn1c(/C=C/c2ccc([N+](=O)[O-])o2)nc2ccccc2c1=O	·	·	–	–	98	–
C[C@@H]1CN([C@H](C)CO)S(=O)(=O)c2ccc(-c3cccc(C#N)c3)cc2O[C@H]1CN(C)C	–	–	·	·	·	·
O=C(NNc1nc2ccccc2s1)Nc1ccc(Cl)c(Cl)c1	–	64	–	–	–	–
O=C1c2cccc3cc([N+](=O)[O-])cc(c23)C(=O)N1CCN1CCCC1	–	89.9	–	–	–	–
O=C(NC1CCCCC1)C(c1cccnc1)N(C(=O)CCl)c1ccc(F)cc1 (centres undefined)	·	109	–	–	–	–
O=C1c2ccccc2NC(c2ccc(-c3ccc(Br)cc3)o2)N1O (centres undefined)	·	·	–	–	125	–
C[C@H]1CCCCO[C@@H](CN(C)C(=O)Nc2cccc3ccccc23)[C@@H](C)CN([C@@H](C)CO)C(=O)c2cc(NC(=O)Cc3ccccc3)ccc2O1	–	–	·	·	·	·
[N-]=[N+]=NCc1ccccc1C[C@]1(C(=O)NCCN2CCOCC2)COC(c2ccc(OCCCO)cc2)=N1	–	–	·	·	·	·
Cc1ccc(C(C)C)c(OCC(=O)NCC(c2cccs2)N2CCOCC2)c1 (centres undefined)	–	–	–	–	–	–
O=C(O)CCC(=O)c1ccc2c(c1)OCCO2	–	–	–	–	–	–
COc1ccc([Si](C)(C)[C@@H]2[C@@H](CC(=O)N3Cc4ccccc4C[C@H]3CO)O[C@]3(C(=O)N(C)c4c(Br)cc(C)cc43)[C@H]2C)cc1	–	80.7	·	·	·	·
COc1c(Br)cc(Br)cc1/C=N/NC(=O)c1cccnc1	–	–	–	–	–	30
O=C(/C=C/c1ccccc1)Nc1ccc(CN2CCOCC2)cc1	–	–	–	–	–	–
CC(C)c1ccc(OCCCN2CCC(C(O)(c3ccccc3)c3ccccc3)CC2)cc1	79	–	·	·	·	·
CCN(CC)c1ncnc2scc(C3COc4ccccc4O3)c12 (centres undefined)	–	–	–	–	–	–
CCCNC(=O)C[C@H]1CC[C@@H]2[C@H](COc3ccc(NC(=O)Nc4c(C)noc4C)cc3C(=O)N2C)O1	·	–	·	·	·	·
CCCN1CCc2[nH]c(=S)[nH]c(=O)c2C1	·	72	–	–	–	–
CCN(CC)c1ccc(N=Cc2cc(Br)ccc2O)cc1	–	–	·	59	–	–
CCCCCCC[C@@H](C/C=C/CCC(=O)N(C)C/C(=C/Cl)C/C(=C\C(=O)N1C[C@H](O)CC1=O)OC)OC	–	–	–	–	–	–
C[C@H](NC(=O)C[C@@H]1C[C@@H]2c3cc(NC(=O)C4CCOCC4)ccc3O[C@@H]2[C@@H](CO)O1)c1ccccc1	–	–	·	·	·	·
O=C(NCc1ccccc1)c1ccc(C(=O)NCc2ccccc2)cc1	82	·	–	–	–	–
COC(=O)CS(=O)(=O)c1nnc([C@H](Cc2ccccc2)NC(=O)OC(C)(C)C)o1	·	·	–	–	–	–
C[C@@H]1CN([C@@H](C)CO)S(=O)(=O)c2ccc(C#C[C@@H](C)O)cc2O[C@H]1CN(C)C(=O)c1ccncc1	–	–	·	·	·	·
